Source: ChEMBL document CHEMBL3525967, “In vitro glucuronidation of the antibacterial triclocarban and its oxidative metabolites” (Drug Metab Dispos, 2012)

How the values were obtained:
Format in all cases: ADME
Liver microsome = test: Drug metabolism in human liver microsomes assessed as N-glucuronide-triclocarban formation incubated for 5 mins prior to UDPGA addition measured after 5 to 30 mins by LC-UV analysis
How it was run: (§1)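 Pooled human kidney or liver microsomes (liver: 25 mixed-gender donors), 5 µg protein, in 200 µL 100 mM potassium phosphate pH 7.4. Alamethicin pre-treated on ice 15 min. Final 10 µM TCC (2% DMSO), with 10 mM MgCl2 and 10 mM saccharolactone, preincubated 5 min at 37 °C. Started with UDPGA (20 mM stock). Sampled at 5, 10, 15 and 30 min into ACN containing 1 µM DCC internal standard.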

[1] = Drug metabolism in human kidney microsomes assessed as N'-glucuronide-triclocarban formation incubated for 5 mins prior to UDPGA addition measured after 30 mins by LC-UV-ESI-MS/MS analysis; details: 0.5 h; how it was run: as §1
[2] = biological target: T1, UDP-glucuronosyltransferase 1A4 (Homo sapiens, UniProt P22310); test: Drug metabolism assessed as human UGT1A4-mediated N-glucuronide-triclocarban formation expressed in baculovirus infected insect sf9 cells incubated for 5 mins prior to UDPGA addition measured after 5 to 30 mins by LC-UV analysis
T1 sequence (P22310 whole entry): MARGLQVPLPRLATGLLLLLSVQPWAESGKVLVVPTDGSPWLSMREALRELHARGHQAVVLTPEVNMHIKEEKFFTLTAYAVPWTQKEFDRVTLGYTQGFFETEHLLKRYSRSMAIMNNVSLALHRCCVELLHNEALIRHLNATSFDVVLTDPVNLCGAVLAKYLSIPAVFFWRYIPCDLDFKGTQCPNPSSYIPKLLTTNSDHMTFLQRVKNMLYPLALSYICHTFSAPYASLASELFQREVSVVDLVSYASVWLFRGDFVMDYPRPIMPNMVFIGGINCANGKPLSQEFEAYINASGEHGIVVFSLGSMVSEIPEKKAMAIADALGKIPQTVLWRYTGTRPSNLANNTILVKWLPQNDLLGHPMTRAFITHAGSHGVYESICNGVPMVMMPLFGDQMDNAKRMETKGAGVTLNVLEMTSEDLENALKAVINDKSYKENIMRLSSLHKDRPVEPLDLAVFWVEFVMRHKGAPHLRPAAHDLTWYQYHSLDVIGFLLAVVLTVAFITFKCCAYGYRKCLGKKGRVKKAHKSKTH
How it was run: (§2)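 Microsomes or UGT Supersomes (5 µg protein) were held 15 min on ice with alamethicin in 100 mM potassium phosphate pH 7.4. TCC was added at 10 µM (2% DMSO) with 10 mM MgCl2 and 10 mM saccharolactone, pre-warmed 5 min at 37 °C, then started with UDPGA. Samples at 5, 10, 15 and 30 min were quenched in ACN. Product was read by LC-UV at 265 nm; rate came from regression over time, three incubations.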

[3] = biological target: T2, UDP-glucuronosyltransferase 2B4 (Homo sapiens, UniProt P06133); test: Drug metabolism assessed as human UGT2B4-mediated N'-glucuronide-triclocarban formation expressed in baculovirus infected insect sf9 cells incubated for 5 mins prior to UDPGA addition measured after 5 to 30 mins by LC-UV analysis; how it was run: as §2
T2 sequence (P06133 whole entry): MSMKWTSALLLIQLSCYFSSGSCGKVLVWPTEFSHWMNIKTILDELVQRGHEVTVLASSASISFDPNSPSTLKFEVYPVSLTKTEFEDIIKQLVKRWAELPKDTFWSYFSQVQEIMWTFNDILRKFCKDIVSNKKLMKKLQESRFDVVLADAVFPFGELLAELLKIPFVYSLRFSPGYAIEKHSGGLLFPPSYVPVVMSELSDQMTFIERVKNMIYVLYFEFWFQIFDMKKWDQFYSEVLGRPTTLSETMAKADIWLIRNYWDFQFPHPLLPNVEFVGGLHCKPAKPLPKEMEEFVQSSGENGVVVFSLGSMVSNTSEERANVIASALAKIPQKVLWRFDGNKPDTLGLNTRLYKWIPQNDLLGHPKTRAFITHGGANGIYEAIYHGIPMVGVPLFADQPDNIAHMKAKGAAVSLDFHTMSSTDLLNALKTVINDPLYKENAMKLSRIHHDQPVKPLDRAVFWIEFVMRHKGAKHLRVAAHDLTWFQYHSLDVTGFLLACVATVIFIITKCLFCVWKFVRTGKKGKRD

[4] = biological target: T3, UDP-glucuronosyltransferase 2B7 (Homo sapiens, UniProt P16662); test: Drug metabolism assessed as human UGT2B7-mediated N'-glucuronide-triclocarban formation expressed in baculovirus infected insect sf9 cells incubated for 5 mins prior to UDPGA addition measured after 5 to 30 mins by LC-UV analysis; how it was run: as §2
T3 sequence (P16662 whole entry): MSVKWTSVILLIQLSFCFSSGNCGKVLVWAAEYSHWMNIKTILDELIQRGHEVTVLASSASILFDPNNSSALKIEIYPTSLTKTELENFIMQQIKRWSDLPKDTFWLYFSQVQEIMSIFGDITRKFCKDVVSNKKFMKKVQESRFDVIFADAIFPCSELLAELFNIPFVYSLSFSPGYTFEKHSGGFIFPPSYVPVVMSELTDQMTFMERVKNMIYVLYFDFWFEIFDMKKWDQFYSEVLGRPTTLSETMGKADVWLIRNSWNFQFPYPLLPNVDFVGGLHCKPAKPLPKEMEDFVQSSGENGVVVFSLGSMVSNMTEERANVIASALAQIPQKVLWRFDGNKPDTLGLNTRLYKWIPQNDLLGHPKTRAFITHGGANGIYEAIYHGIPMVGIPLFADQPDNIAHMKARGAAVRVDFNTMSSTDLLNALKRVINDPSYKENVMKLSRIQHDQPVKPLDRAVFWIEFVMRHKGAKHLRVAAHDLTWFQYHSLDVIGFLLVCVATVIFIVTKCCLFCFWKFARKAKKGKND

[5] = biological target: T4, UDP-glucuronosyltransferase 2B15 (Homo sapiens, UniProt P54855); test: Drug metabolism assessed as human UGT2B15-mediated N'-glucuronide-triclocarban formation expressed in baculovirus infected insect sf9 cells incubated for 5 mins prior to UDPGA addition measured after 5 to 30 mins by LC-UV analysis; how it was run: as §2
T4 sequence (P54855 whole entry): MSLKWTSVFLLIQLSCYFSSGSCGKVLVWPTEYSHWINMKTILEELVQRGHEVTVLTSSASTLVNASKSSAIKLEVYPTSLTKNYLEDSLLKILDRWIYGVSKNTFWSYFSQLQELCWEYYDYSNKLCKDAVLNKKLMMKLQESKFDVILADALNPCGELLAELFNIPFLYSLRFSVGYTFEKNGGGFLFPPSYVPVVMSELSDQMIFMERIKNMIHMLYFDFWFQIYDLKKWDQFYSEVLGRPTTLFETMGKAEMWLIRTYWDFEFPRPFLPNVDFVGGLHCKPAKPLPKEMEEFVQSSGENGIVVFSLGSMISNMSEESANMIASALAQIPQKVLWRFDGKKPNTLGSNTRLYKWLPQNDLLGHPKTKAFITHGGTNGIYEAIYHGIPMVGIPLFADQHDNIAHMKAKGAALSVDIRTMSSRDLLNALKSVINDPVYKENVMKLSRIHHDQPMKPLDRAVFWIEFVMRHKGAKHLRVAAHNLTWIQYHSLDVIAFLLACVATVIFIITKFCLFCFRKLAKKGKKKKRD

Measured: Drug metabolism

O=C(Nc1ccc(Cl)cc1)Nc1ccc(Cl)c(Cl)c1 [TRICLOCARBAN]
metabolite_detected: [1]
metabolite_not_detected: Liver microsome | [2] | [3] | [4] | [5]
